# ASAP1 GAP inh: blocks human ASAP1-stimulated Arf1 GTP hydrolysis. Q9ULH1. GDP FP detection. inhibition, % at 16.5 µM. 360,000 tested, 0.19% active; in the data active means inhibition above about 25%
# Target sequence (Q9ULH1 325-724 limits assumed): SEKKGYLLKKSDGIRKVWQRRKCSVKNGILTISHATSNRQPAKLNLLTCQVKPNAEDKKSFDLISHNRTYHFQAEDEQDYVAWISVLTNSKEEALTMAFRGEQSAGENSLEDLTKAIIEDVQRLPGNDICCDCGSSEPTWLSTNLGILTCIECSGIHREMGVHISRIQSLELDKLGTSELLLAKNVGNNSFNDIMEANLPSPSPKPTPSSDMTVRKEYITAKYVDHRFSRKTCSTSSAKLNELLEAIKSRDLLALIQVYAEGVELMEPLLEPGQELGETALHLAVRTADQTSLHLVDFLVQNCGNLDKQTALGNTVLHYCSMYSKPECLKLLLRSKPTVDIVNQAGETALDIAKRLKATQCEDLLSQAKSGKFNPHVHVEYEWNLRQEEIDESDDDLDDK
# SUMO Mot1 rescue: blocks SUMOylation pathway, rescuing yeast Mot1-301 growth; AID 2716; 320,000 tested, 1% active; growth rescue, % at 18.8 µM; S. cerevisiae Mot1-301 growth rescue, ATP luminescence, 38.5C; percent above DMSO median, 100 means doubled;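 active means every valid replicate shows activation above 250% relative to neutral control wells; inactive means the rest, any valid replicate at or below 250%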
# A3G deaminase: APOBEC3G (human) deaminase inhibition; Q9HC16; inhibition, % at 20 µM; 330,000 tested, 0.28% active; recombinant A3G, ssDNA deamination FAM/TAMRA fluorescence;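 active means inhibition of at least 40% at 20 µM, with no more than 30% in the related APOBEC3A deaminase screen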
# ARFGAP1 inh: rat ARFGAP1 inhibition | Q62848 | Arfgap1-stimulated ARF1 GTP hydrolysis, GDP FP detection | inhibition, % at 16.5 µM | 360,000 tested, 0.26% active | AID 651572;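 active means inhibition above a per-plate limit, mean inhibition of low control wells plus 3 SD, cut at about 25% in these data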
#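 Assay system: purified rat His6-Arfgap1 residues 1-136 (GAP domain); Reagent: human Δ17 ARF1 bound to GTP; Dosing: 16.5 µM single point, 1.26% DMSO; Times: GTP hydrolysis reaction 2 h at 25 °C; Signal: FP, GDP Alexa 633 tracer displaced from anti-GDP antibody, 620/688 nm; Measure: % inhibition from polarization.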
# C2C12 statin: suppression of simvastatin myotoxicity; C2C12 myotubes + simvastatin, ATP luminescence, 48 h; scaled: DMSO 0, geranylgeraniol control 100; rescue of ATP level, % at 7.49 µM; 330,000 tested, 0.78% active;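 active means mean ATP rescue above about 67%, or every replicate alone reaching that limit, limit read from the data, passing the limit was not always enough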;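 further: myotubes were challenged with 10 µM simvastatin during compound exposure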
# APOBEC3A inh: human APOBEC3A DNA deaminase inhibition. recombinant A3A, FAM/TAMRA ssDNA deamination fluorescence. inhibition, % at 20 µM. P31941. AID 493011. 330,000 tested, 0.41% active;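 active means at least 40% inhibition at 20 µM here, with at most 30% in a related deaminase screen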
# Target sequence (P31941 whole entry, looked up): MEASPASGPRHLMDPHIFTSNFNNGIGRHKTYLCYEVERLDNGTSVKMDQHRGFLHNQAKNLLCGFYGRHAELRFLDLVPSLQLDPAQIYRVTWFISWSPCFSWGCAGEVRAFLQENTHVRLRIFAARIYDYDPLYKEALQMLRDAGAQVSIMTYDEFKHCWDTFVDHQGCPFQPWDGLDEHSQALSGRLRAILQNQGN
# Mot1 SUMO dose: yeast SUMO pathway inhibition in dose response; shares compounds with SUMO Mot1 rescue; S. cerevisiae Mot1-301 galactose growth, ATP luminescence, 24 h; -100 = growth of slx-deleted rescue strain; growth activity, percent, % at 42 µM; 2,300 tested, under 10 active; AID 493004;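 active means Signal drops as the depositor expects, and the fitted half-maximal dose is no more than ten times the top valid tested dose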;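 further: more negative values mean stronger growth rescue toward the control strain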
# Numbers stand for hits; i = inactive; nt = no result given; + = active, no number; ! = a repeat was not active. Compounds with a hit are over-represented: about 2.1% of the library has one in this group of screens.
SMILES,ASAP1 GAP inh,SUMO Mot1 rescue,A3G deaminase,ARFGAP1 inh,C2C12 statin,APOBEC3A inh,Mot1 SUMO dose
CCOC(=O)C1=C(C)NC(=O)CC1c1cc2c(cc1[N+](=O)[O-])OCO2 (stereo not given),i,937,i,i,i,i,i
C[C@H]1CN([C@@H](C)CO)S(=O)(=O)c2ccc(C3=CCCCC3)cc2O[C@H]1CN(C)C(=O)C1CCC1,nt,nt,nt,nt,i,nt,nt
O=C(c1ccccc1)C1CC=CCC1C(=O)c1ccccc1 (stereo not given),i,nt,nt,i,i,nt,nt
CCC(=O)Nc1ccc2c(c1)C(=O)N(C)[C@@H]1CC[C@H](CC(=O)NCCc3ccccc3)O[C@H]1CO2,nt,nt,nt,nt,i,nt,nt
O=C(N/N=C/c1ccc(Br)s1)c1ccccc1[N+](=O)[O-],i,i,i,i,i,i,nt
Cc1cc(NC(=O)c2ccc(N3C(=O)CCC3=O)cc2)no1,i,700.9,i,i,115.2,i,i
Cc1nc(CCNC(=O)c2ccccc2)cs1,i,641.2,i,i,nt,i,i
Cc1cccc(N(Cc2ccccc2)C(=O)CSC(C)C(=O)Nc2cc(C)on2)c1 (stereo not given),i,554.5,i,i,i,i,i
COc1cc(C)ccc1OCCCOc1ccccc1Br,i,+,i,i,i,i,i
CC(=O)NC1CCCN(O)C(=O)/C=C(\C)CCOC(=O)C(NC(C)=O)CCCN(O)C(=O)/C=C(\C)CCOC(=O)C(NC(C)=O)CCCN(O)C(=O)/C=C(\C)CCOC1=O (stereo not given),nt,559.3,i,nt,i,i,i
O=C(CCC(F)(F)F)N1CCCC(CO)(CCc2ccccc2)C1 (stereo not given),i,738,i,i,i,i,i
O=C(NC1CCCCC1)c1n[nH]c2c1CCCCC2,i,363.7,i,i,i,i,i
CCn1c(SC(=O)NC2CCCCC2)nnc1-c1cccs1,i,525,i,i,i,i,i
COc1ccc2c(c1)[C@H]1[C@H](CO2)[C@H](c2ccccc2)[C@]2(C)C(=O)Nc3cc(C)ccc3C(=O)N12,i,462.6,i,i,i,i,i
C[C@H](CO)N1C[C@H](C)[C@@H](CN(C)S(=O)(=O)c2ccccc2)Oc2ccc(NC(=O)c3ccncc3)cc2CC1=O,nt,nt,nt,nt,i,nt,nt
N#C[C@@H]1[C@H](c2ccccc2)[C@H](CO)N1C(=O)CCN1CCCCC1,nt,nt,nt,nt,i,nt,nt
CC(C)c1ccc(-c2cc(C(=O)N3CCOCC3)c3cc(Br)ccc3n2)cc1,i,614.2,i,i,i,i,i
C[C@H]1CN([C@@H](C)CO)C(=O)CCCn2cc(nn2)CO[C@H]1CN(C)Cc1cccnc1,nt,nt,nt,nt,i,nt,nt
Cc1cc(C)cc(C(=O)Nc2ccc3[nH]c(=O)[nH]c3c2)c1,i,i,i,i,nt,i,nt
OCCN1CN=C(Nc2nc3ccccc3o2)NC1,i,+,i,i,i,i,i
C/C=C/c1ccc2c(c1)O[C@@H](CN(C)C(=O)C1CC1)[C@H](C)CN([C@H](C)CO)S2(=O)=O,nt,nt,nt,nt,i,nt,nt
CC(=O)N(C)c1ccc(NC(=O)Nc2ccccc2C)cc1,i,i,i,i,i,i,nt
O=C1CC(c2ccccc2)c2ccc(O)cc2O1 (stereo not given),i,+,i,i,i,i,i
Cc1ccc(S(=O)(=O)NNC(=O)c2cc3cc4ccccc4nc3s2)cc1,i,553.2,i,i,i,i,i
COC(=O)C[C@@H]1C[C@@H]2c3cc(NC(=O)C4CCC4)ccc3O[C@@H]2[C@@H](CO)O1,nt,nt,nt,nt,i,nt,nt
SMILES,ASAP1 GAP inh,SUMO Mot1 rescue,A3G deaminase,ARFGAP1 inh,C2C12 statin,APOBEC3A inh,Mot1 SUMO dose
CS(=O)(=O)N(CC(=O)N1CCN(c2ccccc2F)CC1)C1CCCCC1,i,680.2,i,i,i,i,i
COc1ccc(-n2c(C)cc(C(=O)CN3C(=O)NC4(CCCc5sccc54)C3=O)c2C)cc1 (stereo not given),i,+,i,i,nt,i,i
CCOC(=O)NNC(=O)CCn1c2c(c3ccccc31)CCCC2,i,960.0,i,i,nt,i,i
C[C@H]1CN([C@@H](C)CO)C(=O)c2cccc(NC(=O)Nc3ccc(F)cc3)c2O[C@@H]1CN(C)C,nt,nt,nt,nt,i,nt,nt
COCCn1c(=NC(=O)c2ccc(S(=O)(=O)N3CCOCC3)cc2)sc2cc(S(N)(=O)=O)ccc21,i,551.5,i,i,i,i,i
CCOc1ccc(-c2nc3n(c(=O)c2C#N)CCS3)cc1,i,438.6,i,i,i,i,i
N#Cc1c(NC(=O)c2ccc(Cn3cc(Br)cn3)o2)sc2c1CCCCC2,i,i,i,i,i,i,nt
CCCN1C[C@H](C)[C@@H](OC)CN(C)C(=O)c2cc(NC(=O)Nc3cccc(OC)c3)ccc2OC[C@H]1C,nt,nt,nt,nt,i,nt,nt
O=C(CCc1ccccc1)N1CCN(c2ccccc2F)CC1,i,793.0,i,i,i,i,i
C[C@H](CO)N1C[C@H](C)[C@@H](CN(C)C(=O)Nc2ccc(C(F)(F)F)cc2)Oc2ccc(NS(=O)(=O)c3ccc(Cl)cc3)cc2CC1=O,nt,nt,nt,nt,i,nt,nt
CN1C(=O)c2cc(NC(=O)Nc3ccccc3Cl)ccc2OC[C@@H]2O[C@H](CC(=O)O)CC[C@H]21,nt,nt,nt,nt,i,nt,nt
CNC(=O)C[C@@H]1CC[C@H]2[C@@H](COc3ccc(NC(=O)c4ccc(C(F)(F)F)cc4)cc3C(=O)N2C)O1,nt,nt,nt,nt,i,nt,nt
O=C(NC1CCCC1)N1CCCCN2[C@H](C1)[C@H](c1ccc(/C=C/c3ccccc3)cc1)[C@@H]2CO,nt,nt,nt,nt,i,nt,nt
COc1ccc(C(=O)Sc2ccc(Cl)cc2)cc1OC,i,+,i,i,i,i,i
Fc1ccc(N2CCN(C3CCC(c4ccccc4)CC3)CC2)cc1 (stereo not given),i,i,i,i,i,i,nt
CCN(CC)S(=O)(=O)c1cc(NC(=O)COC(=O)CCc2nc3ccccc3s2)ccc1C,i,363.1,i,i,i,i,i
Cc1ccc(S(=O)(=O)Nc2ccc3c(c2)C(=O)N([C@@H](C)CO)C[C@H](C)[C@H](CN(C)C)OCCCC[C@@H](C)O3)cc1,nt,nt,nt,nt,i,nt,nt
O=C(N[C@H]1CC[C@H](CCNC(=O)C2CCCCC2)O[C@H]1CO)c1ccncc1,nt,nt,nt,nt,i,nt,nt
Cc1ccccc1-c1nnc(SCc2ccc(F)cc2)o1,i,+,i,i,i,i,i
CCc1ccccc1NC(=O)N[C@@H](C)C(=O)OC,i,649.8,i,i,i,i,i
CC(=O)Nc1ccc(S(=O)(=O)Nc2cccc(-c3ccc4nncn4n3)c2)cc1,i,527.6,i,i,nt,i,i
Cn1c(CN2CCOCC2)nnc1SCC(N)=O,i,538.2,i,i,i,i,i
